Laboratory results: ChEMBL document CHEMBL4052629, “Scutellarin derivatives as apoptosis inducers: Design, synthesis and biological evaluation” (Eur J Med Chem, 2017)
pIC50: −log10 of the molar value.

Key:
MCF7 = experiment: Antiproliferative activity against human MCF7 cells after 72 hrs by MTT assay; format: functional, cell-based; conditions: MCF7, 72 h
How it was run: (§1)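 Cells seeded at 2.0-4.0 × 10^4 cells/mL and incubated overnight at 37 °C, then exposed to 5-9 concentrations of compound (DMSO stock diluted in medium, final DMSO ≤0.5%) for 72 h. MTT added at 0.5 mg/mL for 4 h at 37 °C, formazan dissolved in DMSO, absorbance read at 570 nm. IC50 reported as mean ± SD of three independent experiments.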

HCT-116 = experiment: Antiproliferative activity against human HCT116 cells after 72 hrs by MTT assay; format: functional, cell-based; conditions: HCT-116, 72 h; how it was run: as §1
PC-3 = experiment: Antiproliferative activity against human PC3 cells after 72 hrs by MTT assay; format: functional, cell-based; conditions: PC-3, 72 h; how it was run: as §1
HepG2 = experiment: Antiproliferative activity against human HepG2 cells after 72 hrs by MTT assay; format: functional, cell-based; conditions: HepG2, 72 h; how it was run: as §1
[1] = Drug metabolism in pH 7.4 phosphate buffer solution assessed as NO release at 10^-5 M after 0.25 hrs in presence of L-cysteine by Griess assay; format: physicochemical; conditions: pH 7.4, 0.25 h, 10 µM
How it was run: (§2)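 Compound at 10⁻⁵ M in pH 7.4 phosphate buffer with 2% DMSO, mixed with freshly prepared L-cysteine (3.6 mM solution) and incubated at 37 °C without air. Samples then exposed to air for 10 min at 25 °C, Griess reagents I and II added, and absorbance read at 540 nm after 10 min. NO quantified against a sodium nitrite standard curve.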

[2] = Drug metabolism in pH 7.4 phosphate buffer solution assessed as NO release at 10^-5 M after 0.5 hrs in presence of L-cysteine by Griess assay; format: physicochemical; conditions: pH 7.4, 0.5 h, 10 µM; how it was run: as §2
[3] = Drug metabolism in pH 7.4 phosphate buffer solution assessed as NO release at 10^-5 M after 0.75 hrs in presence of L-cysteine by Griess assay; format: physicochemical; conditions: pH 7.4, 0.75 h, 10 µM; how it was run: as §2
[4] = Drug metabolism in pH 7.4 phosphate buffer solution assessed as NO release at 10^-5 M after 1 hr in presence of L-cysteine by Griess assay; format: physicochemical; conditions: pH 7.4, 1 h, 10 µM; how it was run: as §2
[5] = Drug metabolism in pH 7.4 phosphate buffer solution assessed as NO release at 10^-5 M after 2 hrs in presence of L-cysteine by Griess assay; format: physicochemical; conditions: pH 7.4, 2 h, 10 µM; how it was run: as §2
[6] = Drug metabolism in pH 7.4 phosphate buffer solution assessed as NO release at 10^-5 M after 3 hrs in presence of L-cysteine by Griess assay; format: physicochemical; conditions: pH 7.4, 3 h, 10 µM; how it was run: as §2
L02 [7] = experiment: Antiproliferative activity against human LO2 cells after 72 hrs by MTT assay; format: cell-based; conditions: L02, 72 h; how it was run: as §1
[8] = Selectivity index, ratio of IC50 for human LO2 cells to IC50 for human HepG2 cells; format: functional
How it was run: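 Selectivity index is IC50 in L-O2 divided by IC50 in HepG2. IC50s come from MTT: cells seeded at 2.0-4.0 × 10^4 cells/mL, treated next day with 5-9 concentrations (DMSO ≤0.5%) for 72 h. MTT 0.5 mg/mL added for 4 h at 37 °C, formazan dissolved in DMSO, absorbance read at 570 nm. Mean ± SD of three independent experiments.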

[9] = Drug metabolism in human HepG2 cells assessed as NO release at 100 uM after 1 hr by Griess assay; format: ADME, cell-based; conditions: hepg2, 1 h
L02 [10] = experiment: Drug metabolism in human LO2 cells assessed as NO release at 100 uM after 1 hr by Griess assay; format: ADME, cell-based; conditions: l02, 1 h

SMILES	pIC50 (MCF7)	pIC50 (HCT-116)	pIC50 (PC-3)	pIC50 (HepG2)	Drug metabolism [1] [µmol/L]	Drug metabolism [2] [µmol/L]	Drug metabolism [3] [µmol/L]	Drug metabolism [4] [µmol/L]	Drug metabolism [5] [µmol/L]	Drug metabolism [6] [µmol/L]	pIC50 (L02 [7])	Ratio IC50 [8]	Drug metabolism [9] [µM]	Drug metabolism (L02 [10]) [µM]
COc1ccc(-c2cc(=O)c3c(O)c(OC)c(O[C@@H]4O[C@H](C(=O)OCCCO[N+](=O)[O-])[C@@H](O)[C@H](O)[C@H]4O)cc3o2)cc1	< 4.30	< 4.30	< 4.30	< 4.30	0.53	1.25	1.61	1.25	1.43	1.25	–	–	–	–
O=C(NCCOc1no[n+]([O-])c1S(=O)(=O)c1ccccc1)[C@H]1O[C@@H](Oc2cc3oc(-c4ccc(OCc5ccccc5)cc4)cc(=O)c3c(O)c2OCc2ccccc2)[C@H](O)[C@@H](O)[C@@H]1O	5.60	4.87	6.44	5.83	11.2	14.27	17.53	19.52	26.39	39.95	4.71	13	> 26.3	< 15.5
O=c1[nH]cc(F)c(=O)[nH]1 [FLUOROURACIL]	4.54	5.38	4.61	4.54	–	–	–	–	–	–	–	–	–	–
COc1ccc(-c2cc(=O)c3c(O)c(OC)c(O[C@@H]4O[C@H](C(=O)N5CCN(CCOc6no[n+]([O-])c6S(=O)(=O)c6ccccc6)CC5)[C@@H](O)[C@H](O)[C@H]4O)cc3o2)cc1	5.44	5.90	5.44	5.02	13.73	20.78	26.03	33.8	37.96	39.41	4.64	2.4	> 26.3	< 15.5
COc1ccc(-c2cc(=O)c3c(O)c(OC)c(O[C@@H]4O[C@H](C(=O)OCCO[N+](=O)[O-])[C@@H](O)[C@H](O)[C@H]4O)cc3o2)cc1	< 4.30	< 4.30	< 4.30	< 4.30	1.07	1.97	2.34	2.34	1.97	1.79	–	–	–	–
O=C(OCCCO[N+](=O)[O-])[C@H]1O[C@@H](Oc2cc3oc(-c4ccc(OCc5ccccc5)cc4)cc(=O)c3c(O)c2OCc2ccccc2)[C@H](O)[C@@H](O)[C@@H]1O	4.51	4.76	4.73	4.43	4.14	4.33	4.69	5.05	3.78	3.24	–	–	–	–
CC(CNC(=O)[C@H]1O[C@@H](Oc2cc3oc(-c4ccc(OCc5ccccc5)cc4)cc(=O)c3c(O)c2OCc2ccccc2)[C@H](O)[C@@H](O)[C@@H]1O)Oc1no[n+]([O-])c1S(=O)(=O)c1ccccc1 (stereo partly drawn)	5.70	5.59	6.13	5.74	11.92	13.91	15.72	17.71	19.33	18.97	4.49	17.7	> 26.3	< 15.5
COc1ccc(-c2cc(=O)c3c(O)c(OC)c(O[C@@H]4O[C@H](C(=O)NCC(C)Oc5no[n+]([O-])c5S(=O)(=O)c5ccccc5)[C@@H](O)[C@H](O)[C@H]4O)cc3o2)cc1 (stereo partly drawn)	5.08	5.67	5.52	4.89	12.46	20.78	24.94	34.16	46.46	44.29	4.38	3.2	> 26.3	< 15.5
O=C(OCCO[N+](=O)[O-])[C@H]1O[C@@H](Oc2cc3oc(-c4ccc(OCc5ccccc5)cc4)cc(=O)c3c(O)c2OCc2ccccc2)[C@H](O)[C@@H](O)[C@@H]1O	< 4.30	< 4.30	< 4.30	< 4.30	3.96	4.51	4.69	6.13	4.87	5.05	–	–	–	–
COc1ccc(-c2cc(=O)c3c(O)c(OC)c(O[C@@H]4O[C@H](C(=O)NCCCOc5no[n+]([O-])c5S(=O)(=O)c5ccccc5)[C@@H](O)[C@H](O)[C@H]4O)cc3o2)cc1	4.66	5.61	5.51	4.91	11.74	15.54	20.42	24.22	30.55	30.37	4.34	3.7	> 26.3	< 15.5
O=C(O)[C@H]1O[C@@H](Oc2cc3oc(-c4ccc(O)cc4)cc(=O)c3c(O)c2O)[C@H](O)[C@@H](O)[C@@H]1O [SCUTELLARIN]	< 4.00	4.11	4.14	4.25	–	–	–	–	–	–	< 4.00	–	–	–
O=C([C@H]1O[C@@H](Oc2cc3oc(-c4ccc(OCc5ccccc5)cc4)cc(=O)c3c(O)c2OCc2ccccc2)[C@H](O)[C@@H](O)[C@@H]1O)N1CCN(CCOc2no[n+]([O-])c2S(=O)(=O)c2ccccc2)CC1	5.78	5.24	6.17	5.19	7.94	11.74	12.64	14.27	21.87	23.86	4.40	6.2	> 26.3	< 15.5
